Test results reported in ChEMBL document CHEMBL1687928, “Discovery, optimization, and pharmacological characterization of novel heteroaroylphenylureas antagonists of C-C chemokine ligand 2 function” (J Med Chem, 2011).
Active and inactive are the calls of the source. No cut-off for these calls is given here.

How the values were obtained:
[1] = target: CYP2C19 (Homo sapiens, UniProt P33261); assay: Inhibition of CYP2C19 at 100 uM; format: ADME
[2] = Aqueous solubility of the compound at pH 1.2; format: physicochemical
[3] = target: T1, CYP2D6 (Homo sapiens, UniProt P10635); assay: Inhibition of CYP2D6 at 1 uM; format: ADME
[4] = Half life in rat at 5 mg/kg, po; format: ADME, organism-based; set-up: dose 5 mg/kg, route oral; details: in vivo
[5] = tested on: Mus musculus; assay: Toxicity in ICR mouse assessed as occurrence of hypoactivity at 500 mg/kg, po administered as single dose; format: organism-based; set-up: dose 500 mg/kg, route oral; details: in vivo
[6] = tested on: Mus musculus; assay: Toxicity in ICR mouse at 100 mg/kg, po administered as single dose; format: organism-based; set-up: dose 100 mg/kg, route oral; details: in vivo
[7] = tested on: Mus musculus; assay: Toxicity in ICR mouse assessed as increase in AST level at 300 mg/kg, po QD for 14 days; format: organism-based; set-up: dose 300 mg/kg, route oral; details: in vivo, 336 h
Procedure, shortened: (§1)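 Repeated-dose study in 6-week-old male ICR mice. Vehicle or 30, 100 or 300 mg/kg was given orally once daily for 14 days. Survival, behavior, body weight and liver enzymes (AST, ALT) were monitored.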

[8] = AUC (0 to 24 hrs) in rat at 5 mg/kg, po; format: ADME, organism-based; set-up: time < 24 hr, dose 5 mg/kg, route oral; details: plasma
[9] = tested on: Rattus norvegicus; assay: Oral bioavailability in rat at 5 mg/kg, po; format: ADME, organism-based; details: in vivo
Procedure, shortened: (§2)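 Rats, not fasted, received a single intravenous or oral dose.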

[10] = target: T2, CYP2C9 (Homo sapiens, UniProt P11712); assay: Inhibition of CYP2C9 at 1 uM; format: ADME
[11] = target: T3, CYP1A2 (Homo sapiens, UniProt P05177); assay: Inhibition of CYP1A2 at 100 uM; format: ADME
T3 sequence (P05177 whole entry): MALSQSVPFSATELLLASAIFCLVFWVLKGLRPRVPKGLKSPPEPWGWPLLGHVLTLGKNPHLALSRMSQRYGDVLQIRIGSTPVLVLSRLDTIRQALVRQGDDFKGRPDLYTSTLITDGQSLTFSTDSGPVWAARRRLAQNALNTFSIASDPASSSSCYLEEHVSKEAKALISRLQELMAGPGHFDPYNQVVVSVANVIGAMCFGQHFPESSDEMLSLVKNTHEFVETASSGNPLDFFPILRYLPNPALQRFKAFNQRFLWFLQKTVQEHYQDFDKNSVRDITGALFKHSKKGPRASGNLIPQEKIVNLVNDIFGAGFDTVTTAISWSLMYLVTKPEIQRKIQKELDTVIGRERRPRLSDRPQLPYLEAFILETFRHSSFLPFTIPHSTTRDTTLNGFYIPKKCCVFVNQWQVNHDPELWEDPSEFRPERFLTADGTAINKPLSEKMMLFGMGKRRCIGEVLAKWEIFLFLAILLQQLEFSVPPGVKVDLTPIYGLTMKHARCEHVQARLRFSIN

[12] = target: T4, CYP3A4 (Homo sapiens, UniProt P08684); assay: Inhibition of CYP3A4 at 100 uM; format: ADME
[13] = tested on: Rattus norvegicus; assay: Antiinflammatory activity in complete Freund's adjuvant-induced Lewis rat arthritis model assessed as inhibition of paw edema at 30 mg/kg, po BID; format: functional, organism-based; set-up: dose 30 mg/kg
Procedure, shortened: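 Female Lewis SPF rats, 6 weeks old (n = 8/group), received an intradermal right hind footpad injection of 100 μL PBS-emulsified Freund's complete adjuvant (10 mg/mL M. butyricum). From day 10, compound in 5% gum arabic or vehicle was gavaged b.i.d. for a further 18 days; methotrexate 3×/week was the positive control. Left hind-limb volume was read by plethysmometer on days 0, 8, 15, 21 and 28, as % increase over day 0.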

[14] = tested on: Mus musculus; assay: Toxicity in ICR mouse assessed as CNS excitation at 1000 mg/kg, po administered as single dose; format: organism-based; set-up: dose 1000 mg/kg, route oral; details: in vivo
[15] = target: T4, CYP3A4; assay: Inhibition of CYP3A4 at 1 uM; format: ADME
[16] = AUC (0 to 24 hrs) in rat at 100 mg/kg, po; format: ADME, organism-based; set-up: time < 24 hr, dose 100 mg/kg, route oral; details: plasma
[17] = Half life in rat at 5 mg/kg, iv; format: ADME, organism-based; set-up: dose 5 mg/kg, route intravenous; details: in vivo
[18] = target: T2, CYP2C9; assay: Inhibition of CYP2C9 at 100 uM; format: ADME
[19] = tested on: Rattus norvegicus; assay: Antiinflammatory activity in collagen-induced arthritis Lewis rat model assessed as inhibition of paw edema at 2 to 30 mg/kg, po BID for 28 days measured on […] by Plethysmometer; format: functional, organism-based
Procedure, shortened: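 Female Lewis SPF rats, 6 weeks old (n = 8/group), were immunized at the tail base with 900 μg bovine type II collagen in Freund's complete adjuvant (4 mg/mL M. tuberculosis) on day 0. A 450 μg boost followed on day 7. Compound in 5% aqueous gum arabic was gavaged b.i.d. for 28 days from day 0, against vehicle; methotrexate 3×/week served as positive control. Hind-limb volume was read by plethysmometer on days 0, 12, 14, 21 and 28, as % increase over day 0.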

[20] = tested on: Mus musculus; assay: Toxicity in ICR mouse assessed as vacuolar degeneration in kidney at 300 mg/kg, po QD for 14 days; format: organism-based; set-up: dose 300 mg/kg, route oral; details: in vivo, 336 h
[21] = target: T1, CYP2D6; assay: Inhibition of CYP2D6 at 100 uM; format: ADME
[22] = Tmax in rat at 100 mg/kg, po; format: ADME, organism-based; set-up: dose 100 mg/kg, route oral; details: in vivo; procedure, shortened: as §2
[23] = tested on: Mus musculus; assay: Toxicity in ICR mouse assessed as increase in feeding behavior at 1000 mg/kg, po administered as single dose; format: organism-based; set-up: dose 1000 mg/kg, route oral; details: in vivo
[24] = tested on: Mus musculus; assay: Toxicity in ICR mouse assessed as increase in ALT level at 300 mg/kg, po QD for 14 days; format: organism-based; set-up: dose 300 mg/kg, route oral; details: in vivo, 336 h; procedure, shortened: as §1
[25] = Aqueous solubility of the compound at pH 7.4; format: physicochemical
[26] = Cmax in rat at 100 mg/kg, po; format: ADME, organism-based; set-up: dose 100 mg/kg, route oral; details: in vivo
[27] = Tmax in rat at 5 mg/kg, po; format: ADME, organism-based; set-up: dose 5 mg/kg, route oral; details: in vivo; procedure, shortened: as §2
[28] = AUC (0 to 24 hrs) in rat at 30 mg/kg, po; format: ADME, organism-based; set-up: time < 24 hr, dose 30 mg/kg, route oral; details: plasma
[29] = AUC (0 to 24 hrs) in rat at 5 mg/kg, iv; format: ADME, organism-based; set-up: time < 24 hr, dose 5 mg/kg, route intravenous; details: plasma
[30] = species: Mus musculus; assay: Antiinflammatory activity in Freund's adjuvant-induced C57BL/6 mouse assessed as decrease in inflammatory cell infiltrates in spinal cord; format: functional, organism-based
Procedure, shortened: (§3)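 C57BL/6 mice were immunized s.c. with a MOG33-55 peptide emulsion and given pertussis vaccine (350 ng i.v.) right away and again 48 h later. From day 0, compound in 3% aqueous Tween 80 (4 mg/mL) or water was dosed orally b.i.d. Tissue cellular infiltrate was scored 0–5, from few small perivascular/meningeal infiltrates up to very large extensive infiltrate.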

[31] = Cmax in rat at 30 mg/kg, po; format: ADME, organism-based; set-up: dose 30 mg/kg, route oral; details: in vivo
[32] = Tmax in rat at 30 mg/kg, po; format: ADME, organism-based; set-up: dose 30 mg/kg, route oral; details: in vivo; procedure, shortened: as §2
[33] = species: Mus musculus; assay: Antiinflammatory activity in Freund's adjuvant-induced C57BL/6 mouse assessed as decrease in inflammatory cell infiltrates in brain; format: functional, organism-based; procedure, shortened: as §3
[34] = tested on: Rattus norvegicus; assay: Drug uptake in collagen-induced Lewis rat bone marrow at 2 to 30 mg/kg, po measured 5 hrs post last dose; format: functional, organism-based
Procedure, shortened: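 In the rat collagen-induced arthritis study (oral b.i.d. dosing for 28 days), compound concentration was measured in plasma, tarsal homogenates and thigh-bone marrow. Samples were taken 5 h after the last dose on day 28.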

[35] = tested on: Mus musculus; assay: Immunosuppressive activity in delayed-type hypersensitivity po dosed […] ICR mouse assessed as inhibition of sheep RBC-induced foot-pad swelling administered 1 hr prior and 2 hr after SRBC challenge measured on day 5 by Plethysmometer; format: functional, organism-based

T1 sequence (P10635 whole entry): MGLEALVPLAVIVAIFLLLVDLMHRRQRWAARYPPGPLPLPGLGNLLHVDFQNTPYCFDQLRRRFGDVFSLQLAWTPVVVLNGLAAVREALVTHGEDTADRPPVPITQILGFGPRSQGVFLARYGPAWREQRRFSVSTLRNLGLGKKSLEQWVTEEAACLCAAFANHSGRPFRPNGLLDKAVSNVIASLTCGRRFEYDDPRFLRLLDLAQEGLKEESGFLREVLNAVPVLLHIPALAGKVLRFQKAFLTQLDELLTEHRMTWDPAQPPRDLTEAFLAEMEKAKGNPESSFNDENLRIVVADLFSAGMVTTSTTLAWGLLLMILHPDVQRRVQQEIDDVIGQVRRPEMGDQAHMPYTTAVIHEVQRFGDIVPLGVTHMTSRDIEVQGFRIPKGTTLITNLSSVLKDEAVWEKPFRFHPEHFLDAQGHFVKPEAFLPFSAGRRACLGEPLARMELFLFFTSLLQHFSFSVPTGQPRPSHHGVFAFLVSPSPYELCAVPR
T2 sequence (P11712 whole entry): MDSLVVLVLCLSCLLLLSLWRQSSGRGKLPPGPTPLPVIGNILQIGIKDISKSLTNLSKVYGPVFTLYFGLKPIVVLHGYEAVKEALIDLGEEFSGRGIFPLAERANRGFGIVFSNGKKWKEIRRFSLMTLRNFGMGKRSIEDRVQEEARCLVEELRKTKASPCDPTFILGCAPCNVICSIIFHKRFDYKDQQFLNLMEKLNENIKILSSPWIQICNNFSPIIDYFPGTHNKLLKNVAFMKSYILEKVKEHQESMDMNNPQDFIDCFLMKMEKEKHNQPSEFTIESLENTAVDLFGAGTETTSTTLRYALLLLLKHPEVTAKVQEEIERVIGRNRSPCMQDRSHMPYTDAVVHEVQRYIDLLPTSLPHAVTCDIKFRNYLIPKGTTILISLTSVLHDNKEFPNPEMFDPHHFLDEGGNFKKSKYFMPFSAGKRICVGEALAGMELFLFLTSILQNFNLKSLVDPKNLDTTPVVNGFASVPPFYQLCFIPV
T4 sequence (P08684 whole entry): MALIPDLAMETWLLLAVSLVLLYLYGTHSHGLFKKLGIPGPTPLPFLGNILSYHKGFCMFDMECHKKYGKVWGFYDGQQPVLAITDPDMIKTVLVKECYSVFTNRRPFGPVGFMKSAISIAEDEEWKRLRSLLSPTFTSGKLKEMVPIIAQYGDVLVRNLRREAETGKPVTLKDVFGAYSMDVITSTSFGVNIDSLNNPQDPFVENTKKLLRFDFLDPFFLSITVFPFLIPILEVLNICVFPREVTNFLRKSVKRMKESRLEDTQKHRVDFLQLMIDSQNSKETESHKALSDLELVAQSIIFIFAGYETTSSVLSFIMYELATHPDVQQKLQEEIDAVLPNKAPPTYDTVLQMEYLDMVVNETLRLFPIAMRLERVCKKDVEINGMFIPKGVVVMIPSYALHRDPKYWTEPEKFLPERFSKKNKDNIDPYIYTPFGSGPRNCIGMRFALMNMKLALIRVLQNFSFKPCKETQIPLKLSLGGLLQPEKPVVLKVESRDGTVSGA
Chain of CYP2C19 (P33261 whole entry): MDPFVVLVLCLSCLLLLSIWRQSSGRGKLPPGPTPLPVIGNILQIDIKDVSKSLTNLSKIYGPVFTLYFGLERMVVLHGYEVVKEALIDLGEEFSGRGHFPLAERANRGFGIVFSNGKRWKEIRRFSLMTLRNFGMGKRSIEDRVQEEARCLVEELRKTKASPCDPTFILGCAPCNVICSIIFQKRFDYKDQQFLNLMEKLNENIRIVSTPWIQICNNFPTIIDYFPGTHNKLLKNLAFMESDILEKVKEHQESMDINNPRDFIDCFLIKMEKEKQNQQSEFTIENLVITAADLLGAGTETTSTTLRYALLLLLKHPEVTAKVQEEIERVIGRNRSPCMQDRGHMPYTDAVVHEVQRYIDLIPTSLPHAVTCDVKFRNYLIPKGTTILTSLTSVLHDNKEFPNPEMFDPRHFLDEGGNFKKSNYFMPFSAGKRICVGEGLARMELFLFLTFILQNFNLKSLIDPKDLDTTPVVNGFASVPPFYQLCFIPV

## Cc1nn(C)c2nc(N(C)CCN(C)C)c(C(=O)NC(=O)Nc3cccc(OC(C)C)c3)cc12.Cl
[1]
  inhibition at 100 µM: 34%
[2]
  solubility: 31.3 µg/mL
[3]
  inhibition at 1 µM: -5%
[4]
  half-life: > 24 h
[5]
  Activity: Toxic
[6]
  Activity: Non-toxic
[7]
  Activity: Toxic
[8]
  AUC(0-t) at 24 h: 1620 ng·h/mL
[9]
  F: 60%
[10]
  inhibition at 1 µM: 11%
[11]
  inhibition at 100 µM: -2%
[12]
  inhibition at 100 µM: 49%
[13]
  Activity: Active
[14]
  Activity: Toxic
[15]
  inhibition at 1 µM: 4%
[16]
  AUC(0-t) at 24 h: 15100 ng·h/mL
[17]
  half-life: 10 h
[18]
  inhibition at 100 µM: 36%
[19]
  Activity: Dose-dependent effect
[20]
  Activity: Toxic
[21]
  inhibition at 100 µM: 73%
[22]
  Tmax: 3 h
[23]
  Activity: Toxic
[24]
  Activity: Toxic
[25]
  solubility: 7.8 µg/mL
[26]
  Cmax: 927 ng/mL
[27]
  Tmax: 5 h
[28]
  AUC(0-t) at 24 h: 5570 ng·h/mL
[29]
  AUC(0-t) at 24 h: 2690 ng·h/mL
[30]
  Activity: Active
[31]
  Cmax: 383 ng/mL
[32]
  Tmax: 3 h
[33]
  Activity: Active
[34]
  Drug uptake: Active
[35]
  Activity: Active
